In experiment [1] the target is Apoptosis regulator Bcl-2 (Homo sapiens, UniProt P10415). Description: Displacement of Flu-Bak peptide from recombinant antiapoptotic Bcl2 protein by fluorescence polarization assay. In a few lines: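 Recombinant Ni-NTA-purified proteins from E. coli ER2566 (Bcl-2 lacking transmembrane domain). This is added to compound from 3-fold DMSO stocks (0.014–10 mM), incubated 1 h at 23 °C, and polarization read. Peptide-only background is subtracted. Ki is from the Wang equation; triplicates, run twice.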
For orientation: Fluorescence polarisation rises when a labelled molecule tumbles more slowly, as on binding a larger partner.

The next experiment addresses T1, Bcl-2-like protein 2 (Homo sapiens, UniProt Q92843).
T1 sequence (Q92843 whole entry): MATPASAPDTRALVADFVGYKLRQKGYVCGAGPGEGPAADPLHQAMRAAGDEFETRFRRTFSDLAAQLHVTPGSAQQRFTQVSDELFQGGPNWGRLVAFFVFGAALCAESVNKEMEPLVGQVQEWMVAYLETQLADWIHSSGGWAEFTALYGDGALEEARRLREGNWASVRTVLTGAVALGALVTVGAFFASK
Description: Displacement of Flu-Bak peptide from recombinant antiapoptotic Bcl-w protein by fluorescence polarization assay. In a few lines: (§1)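 Recombinant Ni-NTA-purified proteins from E. coli ER2566 (Bcl-2 lacking transmembrane domain). Oregon Green-labelled Bak BH3 peptide (50 nM in premix) is preincubated 1 h at 23 °C with protein for 60% complex (Bcl-2 1000 nM, Bcl-XL 880 nM, Bcl-w 1200 nM) in PBS pH 7.0 with 1 mM DTT. This is added to compound from 3-fold DMSO stocks (0.014–10 mM), incubated 1 h at 23 °C, and polarization read. Peptide-only background is subtracted. Ki is from the Wang equation; triplicates, run twice.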

Experiment [2] is described as follows: Displacement of Flu-Bak peptide from recombinant antiapoptotic Bcl-XL protein by fluorescence polarization assay. Set-up: species or system Homo sapiens. In a few lines:
as §1

Experiment [3] is filed under the species Homo sapiens. Description: Selectivity for recombinant Bcl2 protein over recombinant Bcl-w protein.
Experiment [4] is filed under the species Homo sapiens. Description: Selectivity for recombinant Bcl-XL protein over recombinant Bcl-2 protein.
The species named for experiment [5] is Homo sapiens. Kind of experiment: Selectivity for recombinant Bcl-w protein over recombinant Bcl-XL protein.
Experiment [6] is filed under the species Homo sapiens. Kind of experiment: Selectivity for recombinant Bcl2 protein over recombinant Bcl-XL protein.

The structures appear in SMILES notation.

Chain of Apoptosis regulator Bcl-2 (P10415 whole entry, the tested form may be a part): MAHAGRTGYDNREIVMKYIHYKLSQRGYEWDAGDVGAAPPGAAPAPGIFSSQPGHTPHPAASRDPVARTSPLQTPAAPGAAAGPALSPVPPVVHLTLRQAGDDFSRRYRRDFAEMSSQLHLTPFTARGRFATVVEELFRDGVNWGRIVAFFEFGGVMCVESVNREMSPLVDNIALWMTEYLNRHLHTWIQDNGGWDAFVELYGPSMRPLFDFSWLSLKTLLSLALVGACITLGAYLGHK

Regarding `CSCC[C@@H](C(=O)O)N1C(=O)/C(=C/c2ccc(Br)cc2)SC1=S`, the Ki – broadly, a measure of affinity in units of concentration, obtained from inhibition or displacement – in experiment [1] was found to be 69.6 µM; at Bcl-2-like protein 2, 88 µM; in experiment [2] it was 134 µM. Also, in the experiment filed under Homo sapiens [3], the Ratio Ki stood at 1.26.

For the compound `C/C(=C1/SC(=S)N([C@@H](CC(C)C)C(=O)O)C1=O)c1ccccc1`, the results for the inhibition constant Ki (in experiment [1]; on Bcl-2-like protein 2; in experiment [2]) were 21.2 µM, 58.3 µM and 128 µM, respectively. Also, the Ratio Ki in the experiment filed under Homo sapiens [3] came to 2.74.

Consider `CC(C)C[C@@H](C(=O)O)N1C(=O)/C(=C(\c2ccccc2)c2ccc(-c3ccccc3)cc2)SC1=S`, for which the values for the Ki (in experiment [1]; at Bcl-2-like protein 2; in experiment [2]) were 1.95 µM, 6.98 µM and 8.7 µM, respectively. Moreover, the Ratio Ki in the experiment filed under Homo sapiens [3] was determined as 3.58.

For `CC(C)C[C@@H](C(=O)O)N1C(=O)/C(=C/c2ccc(Br)cc2)SC1=S`, the Ki in experiment [1] came out at 7.43 µM; on Bcl-2-like protein 2, 31.2 µM; in experiment [2], 2.99 µM. Moreover, in the experiment listed under Homo sapiens [4], the Ratio Ki was determined as 2.48.

As for `CC(C)C[C@@H](C(=O)O)N1C(=O)C(=C(c2ccccc2)c2ccccc2)SC1=S`, the Ki came to 57.8 µM in experiment [1], 61.9 µM at Bcl-2-like protein 2 and 68.8 µM in experiment [2]. In addition, the Ratio Ki in the experiment listed under Homo sapiens [3] came out at 1.07.

In the case of `C=CCOC(=O)[C@H](Cc1ccccc1)N1C(=O)/C(=C/c2ccc(Br)cc2)SC1=S`, the Ratio Ki in the experiment listed under Homo sapiens [5] worked out at 4.29. Besides, the Ki in experiment [1] is over 1000 µM; on Bcl-2-like protein 2, 56.8 µM; in experiment [2], 244 µM.

Turning to `O=C(O)[C@H](Cc1ccccc1)N1C(=O)/C(=C/c2ccc(Br)cc2)SC1=S`, the Ki was determined as 14.2 µM in experiment [1], 21.5 µM at Bcl-2-like protein 2 and 5.35 µM in experiment [2]. In addition, the Ratio Ki in the experiment filed under Homo sapiens [4] was 2.65.

`O=C(O)CC[C@@H](C(=O)O)N1C(=O)/C(=C/c2ccc(Br)cc2)SC1=S`: the figures for the Ki (in experiment [1]; on Bcl-2-like protein 2; in experiment [2]) were 320 µM, 610 µM and 848 µM, respectively. In addition, the Ratio Ki in the experiment listed under Homo sapiens [3] was determined as 1.91.

Turning to `CCC/C(=C1/SC(=S)N([C@@H](Cc2ccccc2)C(=O)O)C1=O)c1ccccc1`, the Ki was found to be 12 µM in experiment [1], 41.1 µM on Bcl-2-like protein 2 and 27.9 µM in experiment [2]. Moreover, in the experiment filed under Homo sapiens [6], the Ratio Ki amounted to 2.33.

`C[C@@H](C(=O)N1CCOCC1)N1C(=O)/C(=C/c2ccc(Br)cc2)SC1=S`: the Ki in experiment [1] is 70 µM; at Bcl-2-like protein 2 it was 146 µM; in experiment [2] it was 228 µM. Further, in the experiment filed under Homo sapiens [3], the Ratio Ki came out at 2.01.

Take `C=CCOC(=O)[C@H](C)N1C(=O)/C(=C/c2ccc(Br)cc2)SC1=S`: the Ki in experiment [1] is 192 µM; at Bcl-2-like protein 2, over 1000 µM; in experiment [2] it was 268 µM. Moreover, in the experiment listed under Homo sapiens [6], the Ratio Ki is 1.4.

For `C=CCOC(=O)[C@H](Cc1ccccc1)N1C(=O)C(=C(c2ccccc2)c2ccccc2)SC1=S`, the Ratio Ki in the experiment listed under Homo sapiens [5] came to 1.52. Besides, the inhibitory constant (Ki) came to 260 µM in experiment [1], 116 µM on Bcl-2-like protein 2 and 176 µM in experiment [2].

As to `CCC/C(=C1/SC(=S)N([C@@H](CC(C)C)C(=O)O)C1=O)c1ccccc1`, the values for the Ki (in experiment [1]; on Bcl-2-like protein 2; in experiment [2]) were 13.5 µM, 24.1 µM and 41.3 µM, respectively. Besides, in the experiment listed under Homo sapiens [3], the Ratio Ki is 1.79.

`O=C(O)[C@H](Cc1c[nH]c2ccccc12)N1C(=O)/C(=C/c2ccc(Br)cc2)SC1=S`: the figures for the Ki (in experiment [1]; on Bcl-2-like protein 2; in experiment [2]) were 2.85 µM, 54.2 µM and 32.8 µM, respectively. Moreover, the Ratio Ki in the experiment filed under Homo sapiens [6] came to 11.5.

In the case of `Cc1cc2c(C(C)C)c(O)c(O)c(C=O)c2c(O)c1-c1c(C)cc2c(C(C)C)c(O)c(O)c(C=O)c2c1O` [GOSSYPOL], the Ki at Bcl-2-like protein 2 worked out at 17.7 µM; in experiment [2], 24.7 µM.

In the case of `COc1ccc2c(c[n+](C)c3c4cc5c(cc4ccc23)OCO5)c1OC` [CHELERYTHRINE CHLORIDE], the Ki in experiment [1] stood at 171 µM; at Bcl-2-like protein 2, 106 µM; in experiment [2], 96 µM.

Take `CCCC[C@H]1C(=O)O[C@H](C)[C@H](NC(=O)c2cccc(NC=O)c2O)C(=O)O[C@@H](C)[C@@H]1OC(=O)CC(C)C` [ANTIMYCIN A3]: the Ki in experiment [1] is 124 µM; on Bcl-2-like protein 2 it was 127 µM.

`CC(C)C(C(=O)O)N1C(=O)/C(=C\c2ccc(Br)cc2)SC1=S` (stereo unspecified): the figures for the Ki (in experiment [1]; at Bcl-2-like protein 2; in experiment [2]) were 43.4 µM, 124 µM and 133 µM, respectively. The Ratio Ki in the experiment filed under Homo sapiens [3] amounted to 2.85.

As to `C[C@@H](C(=O)O)N1C(=O)/C(=C/c2ccc(Br)cc2)SC1=S`, the inhibition constant Ki in experiment [1] worked out at 115 µM; at Bcl-2-like protein 2, 243 µM; in experiment [2] it was 374 µM. In addition, the Ratio Ki in the experiment listed under Homo sapiens [3] came out at 2.11.
